From ChEMBL document CHEMBL2331323, “Design, synthesis and anticancer properties of 5-arylbenzoxepins as conformationally restricted isocombretastatin A-4 analogs” (Eur J Med Chem, 2013)
Activity calls are given as the source filed them. The rule behind the calls is not given here.

Organism: Ovis aries
Test: Ratio of compound IC50 to isoCA-4 IC50 for sheep brain tubulin polymerization by fluorimeter analysis
Settings: not given

Ratio IC50 | Compound
2 | COc1ccc2c(c1O)OCCCC2c1cc(OC)c(OC)c(OC)c1 (stereo not given)
2 | COc1cc(OC)cc(C2=CCCOc3c2ccc(OC)c3O)c1

Further lines, the molecule ahead of its results:

Compound | Ratio IC50
COc1ccc2c(c1)OCCC=C2c1cc(OC)c(OC)c(OC)c1 | 2
COc1ccc2c(c1N)OCCC=C2c1cc(OC)c(OC)c(OC)c1 | 2
COc1ccc2c(c1O)OCCC=C2c1cc(OC)c(OC)c(OC)c1 | 2

Test system: NCI-H1299
Test: Induction of apoptosis in human H1299 cells assessed as increase in proteolytic activity of caspase 3/7 after 24 hrs by fluorimeter analysis
Assay type: functional, cell-based
Settings: not given
Outline: (§1)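 Apo-ONE homogeneous caspase-3/7 kit. Cells seeded at 5 × 10⁴ per well and grown 24 h. Medium then replaced with compound at 1, 5 and 10 nM, or 0.1% DMSO as negative control, for 24 h. Caspase substrate and Apo-ONE buffer mix added, incubated 1 h, fluorescence read at 527 nm.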

Compound | Activity
COc1ccc2c(c1O)OCCC=C2c1cc(OC)c(OC)c(OC)c1 | Dose-dependent effect

Test system: HCT-116
Test: Induction of apoptosis in human HCT116 cells assessed as increase in proteolytic activity of caspase 3/7 after 24 hrs by fluorimeter analysis
Assay type: functional, cell-based
Settings: not given
Outline: as §1

Compound | Activity
COc1ccc2c(c1O)OCCC=C2c1cc(OC)c(OC)c(OC)c1 | Dose-dependent effect

Test system: MDA-MB-231
Test: Induction of cell cycle arrest in human MDA-MB-231 cells assessed as accumulation of cells in G2/M phase at 5 nM after 24 hrs by propidium iodide staining based flow cytometry
Assay type: functional
Settings: not given
Outline: (§2)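 Exponentially growing cells exposed to compound at 5 nM, or DMSO, for 24 h. Cell-cycle distribution determined by flow cytometry after standard propidium iodide staining.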

Compound | Activity
COc1ccc2c(c1O)OCCC=C2c1cc(OC)c(OC)c(OC)c1 | Active

Test system: NCI-H1299
Test: Induction of cell cycle arrest in human H1299 cells assessed as accumulation of cells in G2/M phase at 5 nM after 24 hrs by propidium iodide staining based flow cytometry
Assay type: functional
Settings: not given
Outline: as §2

Compound | Activity
COc1ccc2c(c1O)OCCC=C2c1cc(OC)c(OC)c(OC)c1 | Active

Test system: K562
Test: Induction of cell cycle arrest in human K562 cells assessed as accumulation of cells in G2/M phase at 5 nM after 24 hrs by propidium iodide staining based flow cytometry
Assay type: functional
Settings: not given
Outline: as §2

Compound | Activity
COc1ccc2c(c1O)OCCC=C2c1cc(OC)c(OC)c(OC)c1 | Active

Test system: HCT-116
Test: Induction of cell cycle arrest in human HCT116 cells assessed as accumulation of cells in G2/M phase at 5 nM after 24 hrs by propidium iodide staining based flow cytometry
Assay type: functional
Settings: not given
Outline: as §2

Compound | Activity
COc1ccc2c(c1O)OCCC=C2c1cc(OC)c(OC)c(OC)c1 | Active

Test system: MDA-MB-231
Test: Growth inhibition of hormone-independent human MDA-MB-231 cells after 72 hrs by Victor microtiter plate fluorimeter analysis
Assay type: functional
Settings: MDA-MB-231, 72 h

GI50 [nM] | Compound
15 | COc1ccc2c(c1O)OCCCC2c1cc(OC)c(OC)c(OC)c1 (stereo not given)
28 | COc1cc(OC)cc(C2=CCCOc3c2ccc(OC)c3O)c1

The remaining lines, values behind:

Compound | GI50 [nM]
COc1ccc2c(c1)OCCC=C2c1cc(OC)c(OC)c(OC)c1 | 250
COc1ccc2c(c1N)OCCC=C2c1cc(OC)c(OC)c(OC)c1 | 8
C=C(c1ccc(OC)c(O)c1)c1cc(OC)c(OC)c(OC)c1 | 4
COc1ccc2c(c1O)OCCC=C2c1cc(OC)c(OC)c(OC)c1 | 3

Test system: not listed separately
Test: Inhibition of sheep brain tubulin polymerization assessed as decrease in rate of microtubule assembly by fluorimeter analysis
Design: species or system Ovis aries
Settings: not given
Outline: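 Sheep brain tubulin purified by two assembly–disassembly cycles, at about 2-3 mg/mL in 0.1 M MES, 0.5 mM MgCl₂, 1 mM EGTA, 1 mM GTP, pH 6.6. Assembly followed by DAPI fluorescence at 37 °C. IC50 is the concentration halving the maximum assembly rate versus no compound. Measured the same day as the isoCA-4 reference.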

IC50 [nM] | Compound
3300 | COc1ccc2c(c1O)OCCCC2c1cc(OC)c(OC)c(OC)c1 (stereo not given)
3200 | COc1cc(OC)cc(C2=CCCOc3c2ccc(OC)c3O)c1

More lines, now with the values behind:

Compound | IC50 [nM]
COc1ccc2c(c1)OCCC=C2c1cc(OC)c(OC)c(OC)c1 | 3900
COc1ccc2c(c1N)OCCC=C2c1cc(OC)c(OC)c(OC)c1 | 3600
C=C(c1ccc(OC)c(O)c1)c1cc(OC)c(OC)c(OC)c1 | 1500
COc1ccc2c(c1O)OCCC=C2c1cc(OC)c(OC)c(OC)c1 | 3800

Test system: not listed separately
Test: Growth inhibition of human H1299 cells after 72 hrs by Victor microtiter plate fluorimeter analysis
Assay type: functional
Settings: NCI-H1299, 72 h

Compound | GI50 [nM]
COc1ccc2c(c1)OCCC=C2c1cc(OC)c(OC)c(OC)c1 | 180
COc1ccc2c(c1N)OCCC=C2c1cc(OC)c(OC)c(OC)c1 | 30
COc1ccc2c(c1O)OCCCC2c1cc(OC)c(OC)c(OC)c1 (stereo not given) | 7
C=C(c1ccc(OC)c(O)c1)c1cc(OC)c(OC)c(OC)c1 | 3
COc1ccc2c(c1O)OCCC=C2c1cc(OC)c(OC)c(OC)c1 | 4.5
COc1cc(OC)cc(C2=CCCOc3c2ccc(OC)c3O)c1 | 32

Test system: HCT-116
Test: Growth inhibition of human HCT116 cells after 72 hrs by Victor microtiter plate fluorimeter analysis
Assay type: functional
Settings: not given

GI50 | Compound
inactive | COc1ccc2c(c1CCCCO)OCCCC2c1cc(OC)c(OC)c(OC)c1 (stereo not given)

Same assay, conditions: HCT-116, 72 h

GI50 [nM] | Compound
20 | COc1ccc2c(c1O)OCCCC2c1cc(OC)c(OC)c(OC)c1 (stereo not given)
25 | COc1cc(OC)cc(C2=CCCOc3c2ccc(OC)c3O)c1

Further lines, the molecule ahead of its results:

Compound | GI50 [nM]
COc1ccc2c(c1)OCCC=C2c1cc(OC)c(OC)c(OC)c1 | 85
COc1ccc2c(c1N)OCCC=C2c1cc(OC)c(OC)c(OC)c1 | 22
C=C(c1ccc(OC)c(O)c1)c1cc(OC)c(OC)c(OC)c1 | 3
COc1ccc2c(c1Br)OCCC=C2c1cc(OC)c(OC)c(OC)c1 | 170
COc1ccc2c(c1C#CCCO)OCCC=C2c1cc(OC)c(OC)c(OC)c1 | 250
COc1ccc2c(c1O)OCCC=C2c1cc(OC)c(OC)c(OC)c1 | 1.5
COc1ccc(/C=C\c2cc(OC)c(OC)c(OC)c2)cc1O [COMBRETASTATIN A4] | 2

Test system: K562
Test: Growth inhibition of human K562 cells after 72 hrs by Victor microtiter plate fluorimeter analysis
Assay type: functional
Settings: K562, 72 h

GI50 [nM] | Compound
50 | COc1ccc2c(c1O)OCCCC2c1cc(OC)c(OC)c(OC)c1 (stereo not given)
30 | COc1cc(OC)cc(C2=CCCOc3c2ccc(OC)c3O)c1

The remaining lines, values behind:

Compound | GI50 [nM]
COc1ccc2c(c1)OCCC=C2c1cc(OC)c(OC)c(OC)c1 | 100
COc1ccc2c(c1N)OCCC=C2c1cc(OC)c(OC)c(OC)c1 | 40
C=C(c1ccc(OC)c(O)c1)c1cc(OC)c(OC)c(OC)c1 | 5
COc1ccc2c(c1O)OCCC=C2c1cc(OC)c(OC)c(OC)c1 | 8
